Source: ChEMBL document CHEMBL4406859, “Antitumor and antiviral activities of 4-substituted 1,2,3-triazolyl-2,3-dibenzyl-L-ascorbic acid derivatives” (Eur J Med Chem, 2019)
The source made the active and inactive calls. No cut-off for these calls is given here.

Assays:
Cytomegalovirus [1] = experiment: Antiviral activity against Cytomegalovirus AD169 infected in human HELF cells assessed as reduction in virus-induced cytopathogenicity incubated for 7 days by Giemsa staining based microscopic analysis; format: functional, organism-based; conditions: Human betaherpesvirus 5, AD169, HELF, 168 h
Procedure, shortened: (§1)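 Confluent HEL fibroblasts infected with CMV (Davis or AD-169) at 100 PFU/well for 2 h. Residual virus removed, then medium with graded compound concentrations added (duplicate). Incubated 7 days at 37 °C. Cytopathogenicity scored microscopically after ethanol fixation and Giemsa staining. EC50 read from plots of % cytopathogenicity versus concentration.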

[2] = Cytotoxicity against human HELF cells assessed as reduction in cell viability incubated for 3 days by coulter counter method; format: cell-based; conditions: 72 h
Procedure, shortened: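 HEL cells seeded at 5 x 10^3/well and allowed to proliferate 24 h, then exposed to graded compound concentrations for 3 days at 37 °C. Cell number counted with a Coulter counter.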

Human alphaherpesvirus 1 [3] = experiment: Antiviral activity against Herpes simplex virus 1 TK-KOS-ACV infected in human HELF cells assessed as reduction in virus-induced cytopathogenicity incubated for 7 days by microscopic analysis; format: functional, organism-based; conditions: for EC50: Human alphaherpesvirus 1, TK-KOS-ACV, 168 h
Human alphaherpesvirus 2 = experiment: Antiviral activity against Herpes simplex virus 2 G infected in human HELF cells assessed as reduction in virus-induced cytopathogenicity incubated for 7 days by microscopic analysis; format: functional, organism-based; conditions: for EC50: Human alphaherpesvirus 2, G, 168 h
Cytomegalovirus [4] = experiment: Antiviral activity against Cytomegalovirus Davis infected in human HELF cells assessed as reduction in virus-induced cytopathogenicity incubated for 7 days by Giemsa staining based microscopic analysis; format: functional, organism-based; conditions: Human betaherpesvirus 5, Davis, 168 h; procedure, shortened: as §1
[5] = Cytotoxicity against human HELF cells assessed as minimum cytotoxic concentration by observing alteration in cell morphology incubated for 3 days by microscopic analysis; format: cell-based; conditions: for MCC: 72 h; for MCC at 72 h: HELF cells
Procedure, shortened: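 Read-out is the minimum cytotoxic concentration (MCC): the lowest compound concentration giving a microscopically detectable change in cell morphology. Measured on confluent human embryonic lung (HEL) fibroblast cultures exposed to a range of compound concentrations.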

Human adenovirus 2 = experiment: Antiviral activity against Human adenovirus 2 infected in human HELF cells assessed as reduction in virus-induced cytopathogenicity incubated for 7 days by microscopic analysis; format: functional, organism-based; conditions: for EC50: Human mastadenovirus C, 168 h
Human coronavirus 229E = experiment: Antiviral activity against Human coronavirus 229E infected in human HELF cells assessed as reduction in virus-induced cytopathogenicity incubated for 7 days by microscopic analysis; format: functional, organism-based
SW-620 = experiment: Antiproliferative activity against human SW620 cells assessed as reduction in cell viability incubated for 72 hrs by MTT assay; format: functional, cell-based; conditions: SW-620, 72 h
Procedure, shortened: (§2)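 Cells (ATCC) grown in DMEM with 10 FBS, penicillin/streptomycin, 2 mM glutamine, 37 °C, 5 CO2. 5000 cells/well seeded; after 24 h, freshly prepared dilutions at five concentrations (0.01–100 μM) added for 72 h. MTT read-out; absorbance converted to percentage growth by NIH formulas. Two experiments in quadruplicate; IC50 by linear regression.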

A549 = experiment: Antiproliferative activity against human A549 cells assessed as reduction in cell viability incubated for 72 hrs by MTT assay; format: functional, cell-based; conditions: A549, 72 h; procedure, shortened: as §2
Influenza A virus [6] = experiment: Antiviral activity against Influenza A virus (A/Ned/378/05(H1N1)) infected in dog MDCK cells assessed as reduction in virus-induced cytopathogenicity incubated for 7 days by microscopic analysis; format: functional, organism-based
Human alphaherpesvirus 3 [7] = experiment: Antiviral activity against thymidine kinase positive Varicella zoster virus infected in human HELF cells assessed as reduction in virus-induced cytopathogenicity incubated for 7 days by Giemsa staining based microscopic analysis; format: functional, organism-based; conditions: Human alphaherpesvirus 3, HELF, 168 h
Influenza A virus H3N2 [8] = experiment: Antiviral activity against Influenza A virus (A/HK/7/87(H3N2)) infected in dog MDCK cells assessed as reduction in virus-induced cytopathogenicity incubated for 7 days by MTS assay; format: functional, organism-based; conditions: A/Hong Kong/7/1987(H3N2)
HeLa = experiment: Antiproliferative activity against human HeLa cells assessed as reduction in cell viability incubated for 72 hrs by MTT assay; format: functional, cell-based; procedure, shortened: as §2
HepG2 = experiment: Antiproliferative activity against human HepG2 cells assessed as reduction in cell viability incubated for 72 hrs by MTT assay; format: functional, cell-based; conditions: HepG2, 72 h; procedure, shortened: as §2
Influenza A virus [9] = experiment: Antiviral activity against Influenza A virus (A/Ned/378/05(H1N1)) infected in dog MDCK cells assessed as reduction in virus-induced cytopathogenicity incubated for 7 days by MTS assay; format: functional, organism-based
Sindbis virus = experiment: Antiviral activity against Sindbis virus infected in vero cells assessed as reduction in virus-induced cytopathogenicity incubated for 7 days by microscopic analysis; format: functional, organism-based
CFPAC-1 = experiment: Antiproliferative activity against human CFPAC-1 cells assessed as reduction in cell viability incubated for 72 hrs by MTT assay; format: functional, cell-based; conditions: Homo sapiens, CFPAC-1, 72 h; read-out: IC50; procedure, shortened: as §2
Influenza A virus H3N2 [10] = experiment: Antiviral activity against Influenza A virus (A/HK/7/87(H3N2)) infected in dog MDCK cells assessed as reduction in virus-induced cytopathogenicity incubated for 7 days by microscopic analysis; format: functional, organism-based; conditions: A/Hong Kong/7/1987(H3N2)
Human alphaherpesvirus 1 [11] = experiment: Antiviral activity against Herpes simplex virus 1 KOS infected in human HELF cells assessed as reduction in virus-induced cytopathogenicity incubated for 7 days by microscopic analysis; format: functional, organism-based; conditions: for Activity: strain KOS
HCT-116 = experiment: Antiproliferative activity against human HCT116cells assessed as reduction in cell viability incubated for 72 hrs by MTT assay; format: functional, cell-based; conditions: HCT-116, 72 h; procedure, shortened: as §2
HFF = experiment: Cytotoxicity against human HFF cells assessed as reduction in cell viability incubated for 72 hrs by MTT assay; format: cell-based; procedure, shortened: as §2
Influenza B virus [12] = experiment: Antiviral activity against Influenza B virus (B/Ned/537/05) infected in dog MDCK cells assessed as reduction in virus-induced cytopathogenicity incubated for 7 days by MTS assay; format: functional, organism-based
MCF7 = experiment: Antiproliferative activity against human MCF7 cells assessed as reduction in cell viability incubated for 72 hrs by MTT assay; format: functional, cell-based; conditions: MCF7, 72 h; procedure, shortened: as §2
Influenza B virus [13] = experiment: Antiviral activity against Influenza B virus (B/Ned/537/05) infected in dog MDCK cells assessed as reduction in virus-induced cytopathogenicity incubated for 7 days by microscopic analysis; format: functional, organism-based
Coxsackievirus B4 = experiment: Antiviral activity against Human coxsackievirus B4 infected in vero cells assessed as reduction in virus-induced cytopathogenicity incubated for 7 days by microscopic analysis; format: functional, organism-based
Human alphaherpesvirus 3 [14] = experiment: Antiviral activity against thymidine kinase deficient Varicella zoster virus infected in human HELF cells assessed as reduction in virus-induced cytopathogenicity incubated for 7 days by Giemsa staining based microscopic analysis; format: functional, organism-based; conditions: Human alphaherpesvirus 3, HELF, 168 h
Reovirus sp. = experiment: Antiviral activity against Reovirus infected in vero cells assessed as reduction in virus-induced cytopathogenicity incubated for 7 days by microscopic analysis; format: functional, organism-based

| Structure (SMILES) | EC50 (Cytomegalovirus [1]) | EC50 (Human alphaherpesvirus 2) | EC50 (Cytomegalovirus [4]) | MCC at 72 h [5] | Activity (Human coronavirus 229E) | IC50 (SW-620) | IC50 (A549) | Activity (Influenza A virus [6]) | Activity (Human alphaherpesvirus 1 [3]) | EC50 (Human alphaherpesvirus 3 [7]) | Activity (Human alphaherpesvirus 2) | Activity (Influenza A virus H3N2 [8]) | IC50 (HeLa) | IC50 (HepG2) | Activity (Human adenovirus 2) | Activity (Influenza A virus [9]) | IC50 (CFPAC-1) | IC50 (HCT-116) | IC50 (HFF) | IC50 (MCF7) | also measured |
| --- | --- | --- | --- | --- | --- | --- | --- | --- | --- | --- | --- | --- | --- | --- | --- | --- | --- | --- | --- | --- | --- |
| Nc1ccn(C[C@@H](CO)OCP(=O)(O)O)c(=O)n1 [CIDOFOVIR] | 0.43 µM | 5.3 µM | 0.65 µM |  |  |  |  |  |  |  |  |  |  |  |  |  |  |  |  |  | CC50 [2]: 214 µM; EC50 (Human alphaherpesvirus 1 [3]): 4.5 µM; MCC [5]: 250 to 300 µM |
| Nc1nc(O)c2ncn(COC(CO)CO)c2n1 [GANCICLOVIR] | 3.15 µM | 0.3 µM | 2.3 µM | > 350 µM |  |  |  |  |  |  |  |  |  |  |  |  |  |  |  |  | CC50 [2]: > 350 µM |
| Nc1nc2c(ncn2COCCO)c(=O)[nH]1 [ACYCLOVIR] |  | 2 µM |  |  |  |  |  |  |  |  |  |  |  |  |  |  |  |  |  |  | CC50 [2]: > 440 µM; EC50 (Human alphaherpesvirus 1 [3]): 17 µM; EC50 (Human adenovirus 2): 5.8 µM; MCC [5]: 250 to 440 µM |
| CCCCc1cn(C[C@H](O)[C@H]2OC(=O)C(OCc3ccccc3)=C2OCc2ccccc2)nn1 | > 20 µM |  | > 4 µM | 20 µM | inactive | 47.5 µM | 28.6 µM | inactive | inactive | 7.31 µM | inactive | inactive | 18.1 µM | 32.8 µM | inactive | inactive | 73.2 µM | 10.4 µM | 26.3 µM | 7.91 µM | Activity (Sindbis virus): inactive; Activity (Influenza A virus H3N2 [10]): inactive; Activity (Human alphaherpesvirus 1 [11]): inactive; Activity (Influenza B virus [12]): inactive; Activity (Influenza B virus [13]): inactive; Activity (Coxsackievirus B4): inactive; EC50 (Human alphaherpesvirus 3 [14]): > 20 µM; Activity (Reovirus sp.): inactive |
| O=C1O[C@H]([C@@H](O)Cn2cc(C3CC3)nn2)C(OCc2ccccc2)=C1OCc1ccccc1 | 44.7 µM |  | > 20 µM | 100 µM | inactive | 54.2 µM | 43.9 µM | inactive | inactive | > 100 µM | inactive | inactive | 26.5 µM | 38.1 µM | inactive | inactive | 47.7 µM | 30.4 µM | 24.3 µM | 25.9 µM | Activity (Sindbis virus): inactive; Activity (Influenza A virus H3N2 [10]): inactive; Activity (Human alphaherpesvirus 1 [11]): inactive; Activity (Influenza B virus [12]): inactive; Activity (Influenza B virus [13]): inactive; Activity (Coxsackievirus B4): inactive; EC50 (Human alphaherpesvirus 3 [14]): > 100 µM; Activity (Reovirus sp.): inactive |
| CCCCc1cn(C/C=C2\OC(=O)C(OCc3ccccc3)=C2OCc2ccccc2)nn1 |  | 9.45 µM |  | 100 µM |  |  | > 100 µM |  |  |  |  |  | 67.7 µM | 77.1 µM |  |  | 72.5 µM | 61.2 µM | 49.5 µM | 57.2 µM | EC50 (Human coronavirus 229E; 168 h): 8.45 µM; EC50 (Human alphaherpesvirus 1 [3]): > 100 µM; EC50 (Human adenovirus 2): 20 µM; EC50 (Human alphaherpesvirus 1 [11]; Human alphaherpesvirus 1, strain KOS, 168 h): > 100 µM |
| O=C1O/C(=C\Cn2cc(CCO)nn2)C(OCc2ccccc2)=C1OCc1ccccc1 | > 100 µM |  | > 100 µM | > 100 µM | inactive | 41.9 µM | > 100 µM | inactive | inactive | > 100 µM | inactive | inactive | 27.9 µM | 39 µM | inactive | inactive | 43.4 µM | 27.9 µM | 25.6 µM | 37.2 µM | Activity (Sindbis virus): inactive; Activity (Influenza A virus H3N2 [10]): inactive; Activity (Human alphaherpesvirus 1 [11]): inactive; Activity (Influenza B virus [12]): inactive; Activity (Influenza B virus [13]): inactive; Activity (Coxsackievirus B4): inactive; EC50 (Human alphaherpesvirus 3 [14]): 78.1 µM; Activity (Reovirus sp.): inactive |
| CC(C)(C)c1cn(C[C@H](O)[C@H]2OC(=O)C(OCc3ccccc3)=C2OCc2ccccc2)nn1 | 44.7 µM |  | > 20 µM | 100 µM | inactive | 35.8 µM | 34 µM | inactive | inactive | 48.9 µM | inactive | inactive | 18.3 µM | 29.2 µM | inactive | inactive | 54.9 µM | 28.3 µM | 13.3 µM | 0.73 µM | Activity (Sindbis virus): inactive; Activity (Influenza A virus H3N2 [10]): inactive; Activity (Human alphaherpesvirus 1 [11]): inactive; Activity (Influenza B virus [12]): inactive; Activity (Influenza B virus [13]): inactive; Activity (Coxsackievirus B4): inactive; EC50 (Human alphaherpesvirus 3 [14]): > 20 µM; Activity (Reovirus sp.): inactive |
